The text below walks through data of ChEMBL document CHEMBL1140920, “Design, synthesis, and biological evaluation of 6alpha- and 6beta-N-heterocyclic substituted naltrexamine derivatives as mu opioid receptor selective antagonists” (J Med Chem, 2009).

Assay [1] concerns the target T1, Mu-type opioid receptor (Homo sapiens, UniProt P35372). Nature of the assay: Activity at monocloned mu opioid receptor expressed in CHO cells by [35S]GTPgammaS binding assay relative to DAMGO. Type of assay: functional, cell-based.
Assay [2] deals with T1, Mu-type opioid receptor. Nature of the assay: Displacement of [3H]naloxone from monocloned mu opioid receptor expressed in CHO cells. Type of assay: cell-based. The method in brief:
(§1)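 CHO cell membranes expressing cloned receptor incubated with radioligand plus varying test drug concentrations, 30 °C, 1 h. IC50 from linear regression of Hill plots, converted to Ki by Cheng-Prusoff; selectivity as Ki ratios.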

The target in assay [3] is Delta-type opioid receptor (Homo sapiens, UniProt P41143). Nature of the assay: Displacement of [3H]NTI from monocloned delta opioid receptor expressed in CHO cells. Type of assay: cell-based. The method, boiled down:
as §1

The target of assay [4] is Kappa-type opioid receptor (Homo sapiens, UniProt P41145). Nature of the assay: Displacement of [3H]norBNI from monocloned kappa opioid receptor expressed in CHO cells. It is filed as cell-based. The method in brief: as §1
A short description of assay [5]: Selectivity ratio of Ki for monocloned delta opioid receptor to Ki for monocloned mu opioid receptor. The method in brief: as §1
Assay [6] in a line: Selectivity ratio of Ki for monocloned kappa opioid receptor to Ki for monocloned mu opioid receptor. The method, boiled down: as §1
In assay [7] the target is T1, Mu-type opioid receptor. Nature of the assay: Activity at monocloned mu opioid receptor expressed in CHO cells by [35S]GTPgammaS binding assay. Type of assay: functional, cell-based. The method, boiled down:
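Membranes from CHO cells stably expressing cloned MOR, the same membranes as used for binding. [35S]GTPγS binding as the functional read-out. Potency also reported. n = 3.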

Assay [8] concerns Mus musculus. Nature of the assay: Inhibition of morphine-induced antinociception in sc dosed Swiss Webster mouse assessed as dose producing 50% antagonism of morphine response preincubated for 5 mins before the addition of morphine assessed after 20 mins by warm water tail immersion test. Type of assay: functional.
The test system of assay [9] is Mus musculus. Nature of the assay: Induction of antinociception in sc dosed Swiss Webster mouse after 20 mins by warm water tail immersion test. It is filed as functional.
The nature of assay [10]: Binding affinity to mu opioid Y210A mutant receptor expressed in CHO cells. Type of assay: cell-based.
The nature of assay [11]: Binding affinity to mu opioid W318A mutant receptor expressed in CHO cells. Type of assay: cell-based.
In assay [12] the target is T1, Mu-type opioid receptor. Nature of the assay: biochemical.

Sequence of Kappa-type opioid receptor (P41145 whole entry): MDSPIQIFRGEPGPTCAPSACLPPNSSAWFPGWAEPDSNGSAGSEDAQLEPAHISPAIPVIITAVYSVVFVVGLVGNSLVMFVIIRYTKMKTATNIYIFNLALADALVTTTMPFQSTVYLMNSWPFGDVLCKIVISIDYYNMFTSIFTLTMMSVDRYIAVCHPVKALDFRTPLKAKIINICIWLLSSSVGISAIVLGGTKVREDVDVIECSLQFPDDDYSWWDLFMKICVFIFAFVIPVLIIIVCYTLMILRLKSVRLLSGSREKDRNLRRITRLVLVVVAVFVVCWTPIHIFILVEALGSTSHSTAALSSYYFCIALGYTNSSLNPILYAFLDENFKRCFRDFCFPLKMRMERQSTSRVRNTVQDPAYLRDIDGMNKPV
Sequence of Delta-type opioid receptor (P41143 whole entry): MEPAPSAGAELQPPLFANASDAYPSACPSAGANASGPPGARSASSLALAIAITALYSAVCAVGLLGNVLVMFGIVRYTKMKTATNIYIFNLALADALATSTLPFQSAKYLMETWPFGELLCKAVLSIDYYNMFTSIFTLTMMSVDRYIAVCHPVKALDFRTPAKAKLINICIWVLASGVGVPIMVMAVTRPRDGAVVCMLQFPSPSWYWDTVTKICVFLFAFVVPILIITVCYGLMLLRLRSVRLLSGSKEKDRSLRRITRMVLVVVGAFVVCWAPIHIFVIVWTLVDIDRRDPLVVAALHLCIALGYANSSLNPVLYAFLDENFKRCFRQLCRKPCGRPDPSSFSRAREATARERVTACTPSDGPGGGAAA
T1 sequence (P35372 whole entry): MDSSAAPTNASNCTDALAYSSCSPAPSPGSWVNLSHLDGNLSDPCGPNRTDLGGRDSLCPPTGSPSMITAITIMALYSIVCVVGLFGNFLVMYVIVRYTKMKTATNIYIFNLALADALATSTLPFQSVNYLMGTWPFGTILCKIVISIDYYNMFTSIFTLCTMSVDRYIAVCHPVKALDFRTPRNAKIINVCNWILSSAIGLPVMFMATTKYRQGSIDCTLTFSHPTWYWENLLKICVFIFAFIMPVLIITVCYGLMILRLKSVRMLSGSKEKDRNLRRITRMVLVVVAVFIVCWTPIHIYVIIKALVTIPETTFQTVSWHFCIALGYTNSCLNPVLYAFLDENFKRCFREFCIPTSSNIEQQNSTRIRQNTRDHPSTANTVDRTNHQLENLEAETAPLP

In the case of `O=C(N[C@H]1CC[C@@]2(O)[C@H]3Cc4ccc(O)c5c4[C@@]2(CCN3CC2CC2)[C@H]1O5)c1cccnc1`, the Activity on Mu-type opioid receptor [1] came out at 44.8%; in the assay on Mus musculus [8], 36.77 mg/kg. Further, the values for the Ki (at Mu-type opioid receptor [2]; in [3]; in assay [4]) were 0.15 nM, 40.8 nM and 77.2 nM, respectively. Also, the results for the Ratio Ki in assay [5] and in assay [6] were 265 and 501, respectively. This compound displayed an Emax on Mu-type opioid receptor [7] of 164%. Further, the EC50 on Mu-type opioid receptor [7] (read-out: EC50) is 1.01 nM.
Consider `O=C(N[C@H]1CC[C@@]2(O)[C@H]3Cc4ccc(O)c5c4[C@@]2(CCN3CC2CC2)[C@H]1O5)c1ccncc1`, for which the Activity at Mu-type opioid receptor [1] was 37.3%. Besides, in assay [4], the Ki is 19.6 nM. Moreover, the Emax at Mu-type opioid receptor [7] amounted to 137%.
With `O=C(N[C@@H]1CC[C@@]2(O)[C@H]3Cc4ccc(O)c5c4[C@@]2(CCN3CC2CC2)[C@H]1O5)c1cnc2ccccc2c1`, the Activity on Mu-type opioid receptor [1] came out at 53.4%; with Mus musculus [8] it was 42.55 mg/kg. The Ki on Mu-type opioid receptor [2] is 0.07 nM; in assay [3], 11.6 nM; in assay [4] it was 0.57 nM. The figures for the Ratio Ki in [5] and in assay [6] were 157 and 8, respectively. Besides, the Emax at Mu-type opioid receptor [7] was 196%. For the same compound, at Mu-type opioid receptor [7] (cho), the EC50 came out at 0.29.
`O=C(N[C@H]1CC[C@@]2(O)[C@H]3Cc4ccc(O)c5c4[C@@]2(CCN3CC2CC2)[C@H]1O5)c1cnc2ccccc2c1`: the Activity on Mu-type opioid receptor [1] turned out to be 44.8%; in the assay on Mus musculus [8], 4.45 mg/kg. Further, the Ki at Mu-type opioid receptor [2] was 0.12 nM; in [3] it was 32.2 nM; in [4] it was 1.81 nM. Also, the figures for the Ratio Ki in [5] and in assay [6] were 277 and 16, respectively. The Emax at Mu-type opioid receptor [7] was 164%. Further, the EC50 on Mu-type opioid receptor [7] (read-out: EC50) came to 2.29 nM.
For `COc1cccc2c1[C@]13CCN(CC4CC4)[C@H](C2)[C@]1(OC)CCC(=O)C3`, the Ratio Ki in assay [5] turned out to be 40; in [6], 45.
As for `O=C(N[C@@H]1CC[C@@]2(O)[C@H]3Cc4ccc(O)c5c4[C@@]2(CCN3CC2CC2)[C@H]1O5)c1ccccc1`, the inhibition constant (Ki) at Mu-type opioid receptor [2] is 0.92 nM; in assay [4], 7.79 nM.
As for `O=C(N[C@@H]1CC[C@@]2(O)[C@H]3Cc4ccc(O)c5c4[C@@]2(CCN3CC2CC2)[C@H]1O5)c1ccccn1`, the Activity at Mu-type opioid receptor [1] is 41.1%; with Mus musculus [8], 0.33 mg/kg. Further, the Ki at Mu-type opioid receptor [2] was found to be 5.85 nM; in assay [3] it was 215 nM; in assay [4], 278 nM. The results for the Ratio Ki in [5] and in assay [6] were 37 and 47, respectively. Further, the Emax on Mu-type opioid receptor [7] is 151%. Besides, the EC50 at Mu-type opioid receptor [7] (read-out: EC50) was 26.3 nM.
As to `O=C(N[C@@H]1CC[C@@]2(O)[C@H]3Cc4ccc(O)c5c4[C@@]2(CCN3CC2CC2)[C@H]1O5)c1cccnc1`, the Activity on Mu-type opioid receptor [1] is 29.1%; with Mus musculus [8], 1.38 mg/kg. In addition, the Ki on Mu-type opioid receptor [2] came out at 0.14 nM; in [3] it was 192 nM; in assay [4] it was 5.42 nM. In addition, the Ratio Ki in assay [5] stood at 1410; in [6], 40. In addition, the Emax on Mu-type opioid receptor [7] was found to be 107%. In addition, on Mu-type opioid receptor [7] (read-out: EC50), the EC50 came to 0.33 nM.
For `O=C(N[C@H]1CC[C@@]2(O)[C@H]3Cc4ccc(O)c5c4[C@@]2(CCN3CC2CC2)[C@H]1O5)c1ccc2ccccc2n1`, the Activity at Mu-type opioid receptor [1] was 65.4%. For the same compound, the Ki on Mu-type opioid receptor [2] was 0.21 nM; in [3], 148 nM; in assay [4], 9.84 nM. Also, the Ratio Ki was 693 in assay [5] and 46 in [6]. The Emax at Mu-type opioid receptor [7] amounted to 240%. For the same compound, the EC50 at Mu-type opioid receptor [7] (read-out: EC50) came out at 0.09 nM. The same compound came in with an ED50 in the assay on Mus musculus [9] of 4.57 mg/kg.
As for `O=C(N[C@H]1CC[C@@]2(O)[C@H]3Cc4ccc(O)c5c4[C@@]2(CCN3CC2CC2)[C@H]1O5)c1cc2ccccc2cn1`, the IC50 was 3.31 nM in assay [10], more than 1000 nM in assay [11] and 5.42 nM on Mu-type opioid receptor [12]. This compound displayed an Activity on Mu-type opioid receptor [1] of 15.8%. Moreover, the Ki at Mu-type opioid receptor [2] is 0.55 nM; in assay [3] it was 132 nM; in [4], 26.5 nM. Moreover, the Ratio Ki in [5] was 241; in [6], 48. On Mu-type opioid receptor [7], this compound gave an Emax of 58%. Further, the EC50 at Mu-type opioid receptor [7] (read-out: EC50) was 4.36 nM.
At Mu-type opioid receptor [1], `O=C(N[C@@H]1CC[C@@]2(O)[C@H]3Cc4ccc(O)c5c4[C@@]2(CCN3CC2CC2)[C@H]1O5)c1cc2ccccc2cn1` showed an Activity of 33%. Further, the Ki on Mu-type opioid receptor [2] was 0.1 nM; in assay [3] it was 15.4 nM; in [4], 1.58 nM. Also, the Ratio Ki was 156 in assay [5] and 16 in [6]. Also, at Mu-type opioid receptor [7], the Emax is 121%. Further, the EC50 on Mu-type opioid receptor [7] (read-out: EC50) was 0.27 nM. This compound also returned an ED50 in the assay with Mus musculus [9] of 1.19 mg/kg.
For `O=C(N[C@@H]1CC[C@@]2(O)[C@H]3Cc4ccc(O)c5c4[C@@]2(CCN3CC2CC2)[C@H]1O5)c1ccc2ccccc2c1`, the Ki on Mu-type opioid receptor [2] came out at 55.6 nM; in assay [3], 29.3 nM; in assay [4] it was 65.3 nM. Moreover, the Ratio Ki stood at 0.5 in [5] and 1 in [6].
The corresponding values for `O=C(N[C@H]1CC[C@@]2(O)[C@H]3Cc4ccc(O)c5c4[C@@]2(CCN3CC2CC2)[C@H]1O5)c1ccc2ccccc2c1` are 8.36 nM, 518 nM, 609 nM, 62 and 73.
Turning to `O=C(N[C@H]1CC[C@@]2(O)[C@H]3Cc4ccc(O)c5c4[C@@]2(CCN3CC2CC2)[C@H]1O5)c1ccccn1`, the Activity on Mu-type opioid receptor [1] amounted to 37.8%; in the assay with Mus musculus [8] it was 0.89 mg/kg. For the same compound, the Ki on Mu-type opioid receptor [2] is 2.65 nM; in assay [3], 64.5 nM; in [4], 223 nM. For the same compound, the Ratio Ki turned out to be 24 in assay [5] and 84 in assay [6]. For the same compound, at Mu-type opioid receptor [7], the Emax turned out to be 134%. The EC50 on Mu-type opioid receptor [7] (read-out: EC50) was found to be 23.9 nM.
For `O=C(N[C@H]1CC[C@@]2(O)[C@H]3Cc4ccc(O)c5c4[C@@]2(CCN3CC2CC2)[C@H]1O5)c1ccccc1`, the figures for the Ki (on Mu-type opioid receptor [2]; in assay [4]) were 1.41 nM and 41.7 nM, respectively.
`O=C(N[C@@H]1CC[C@@]2(O)[C@H]3Cc4ccc(O)c5c4[C@@]2(CCN3CC2CC2)[C@H]1O5)c1ccc2ccccc2n1` gave an Activity at Mu-type opioid receptor [1] of 40.9%. Besides, the Ki at Mu-type opioid receptor [2] is 0.11 nM; in [3] it was 3.86 nM; in [4], 5.04 nM. Further, the Ratio Ki in assay [5] came out at 36; in assay [6] it was 47. The Emax on Mu-type opioid receptor [7] turned out to be 150%. In addition, the EC50 on Mu-type opioid receptor [7] (read-out: EC50) was 0.69 nM. This compound displayed an ED50 with Mus musculus [9] of 0.04 mg/kg.
`O=C(N[C@@H]1CC[C@@]2(O)[C@H]3Cc4ccc(O)c5c4[C@@]2(CCN3CC2CC2)[C@H]1O5)c1ccncc1` yielded an IC50 in assay [11] of more than 1000 nM. Besides, on Mu-type opioid receptor [1], the Activity came to 22.7%. Moreover, the Emax on Mu-type opioid receptor [7] came to 83.3%.
